# Test results published in ChEMBL document CHEMBL4689842, “EUbOPEN Chemogenomics Library wave 1” (2021).
# Test system: HEK-293T
# Test: Multiplex assay against HEK293T;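 on Population Tubulin-Different-Phenotype (%): share of the cells with healthy nuclei that show this phenotype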
# Format: toxicity, cell-based
# Conditions: human
# In short: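 Values for tubulin, mitochondrial-mass and membrane-permeability phenotypes are per cents of cells with healthy nuclei. These cells were identified by CellPathfinder machine-learning gating of live cells that had been stained at seeding with Hoechst33342, BioTracker Green Microtubule Cytoskeleton Dye, MitoTracker Red and Annexin V Alexa Fluor 680 and imaged on a CQ1 microscope at 37°C and 5% CO2 after compound addition. The gating first set Hoechst high-intensity objects apart from normal cells, then split normal cells into healthy, pyknosed or fragmented nuclei, and pyknosed cells into mitotic or apoptotic.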
# [1] = 12 h, 1 µM, compound concentration 1 uM, replicate 1
# [2] = 12 h, 1 µM, compound concentration 1 uM, replicate 2
# [3] = 12 h, 10 µM, compound concentration 10 uM, replicate 1
# [4] = 12 h, 10 µM, compound concentration 10 uM, replicate 2
# [5] = 24 h, 1 µM, compound concentration 1 uM, replicate 1
# [6] = 24 h, 1 µM, compound concentration 1 uM, replicate 2
# [7] = 24 h, 10 µM, compound concentration 10 uM, replicate 1
# [8] = 24 h, 10 µM, compound concentration 10 uM, replicate 2
# [9] = 48 h, 1 µM, compound concentration 1 uM, replicate 1
# [10] = 48 h, 1 µM, compound concentration 1 uM, replicate 2
# [11] = 48 h, 10 µM, compound concentration 10 uM, replicate 1
# [12] = 48 h, 10 µM, compound concentration 10 uM, replicate 2
structure (smiles),measurement,setting,value
CCc1ccc(OCc2ccccc2C(=O)Nc2ccc3nc(C)cc(N)c3c2)cc1.Cl,Population Apoptotic (%),[1],84%
same,Population Fragmented Nuclei (%),[1],28%
same,Population Healthy Nuclei (%),[1],7%
same,Population Hoechst High Intensity Objects (%),[1],18%
same,Population Membrane Permeable-Phenotype (%),[1],33%
same,Population Mitochondria Different-Phenotype (%),[1],100%
same,Population Mitotic Cells (%),[1],15%
same,Population Normal (%),[1],81%
same,Population Pyknosed Nuclei (%),[1],64%
same,Population Tubulin-Different-Phenotype (%),[1],66%
same,Total Cell Count,[1],156
same,Population Apoptotic (%),[2],73%
same,Population Fragmented Nuclei (%),[2],8%
same,Population Healthy Nuclei (%),[2],12%
same,Population Hoechst High Intensity Objects (%),[2],14%
same,Population Membrane Permeable-Phenotype (%),[2],0%
same,Population Mitochondria Different-Phenotype (%),[2],93%
same,Population Mitotic Cells (%),[2],26%
same,Population Normal (%),[2],85%
same,Population Pyknosed Nuclei (%),[2],79%
same,Population Tubulin-Different-Phenotype (%),[2],73%
same,Total Cell Count,[2],146
same,Population Apoptotic (%),[3],50%
same,Population Fragmented Nuclei (%),[3],19%
same,Population Healthy Nuclei (%),[3],0%
same,Population Hoechst High Intensity Objects (%),[3],24%
same,Population Membrane Permeable-Phenotype (%),[3],0%
same,Population Mitochondria Different-Phenotype (%),[3],0%
same,Population Mitotic Cells (%),[3],50%
same,Population Normal (%),[3],75%
same,Population Pyknosed Nuclei (%),[3],80%
same,Population Tubulin-Different-Phenotype (%),[3],0%
same,Total Cell Count,[3],144
same,Population Apoptotic (%),[4],62%
same,Population Fragmented Nuclei (%),[4],18%
same,Population Healthy Nuclei (%),[4],30%
same,Population Hoechst High Intensity Objects (%),[4],35%
same,Population Membrane Permeable-Phenotype (%),[4],11%
same,Population Mitochondria Different-Phenotype (%),[4],8%
same,Population Mitotic Cells (%),[4],37%
same,Population Normal (%),[4],64%
same,Population Pyknosed Nuclei (%),[4],51%
same,Population Tubulin-Different-Phenotype (%),[4],41%
same,Total Cell Count,[4],175
same,Population Apoptotic (%),[5],85%
same,Population Fragmented Nuclei (%),[5],18%
same,Population Hoechst High Intensity Objects (%),[5],19%
same,Population Mitochondria Different-Phenotype (%),[5],90%
same,Population Mitotic Cells (%),[5],14%
same,Population Normal (%),[5],80%
same,Population Pyknosed Nuclei (%),[5],72%
same,Population Tubulin-Different-Phenotype (%),[5],81%
same,Total Cell Count,[5],152
same,Population Apoptotic (%),[6],80%
same,Population Fragmented Nuclei (%),[6],10%
same,Population Healthy Nuclei (%),[6],9%
same,Population Hoechst High Intensity Objects (%),[6],15%
same,Population Membrane Permeable-Phenotype (%),[6],0%
same,Population Mitochondria Different-Phenotype (%),[6],100%
same,Population Mitotic Cells (%),[6],20%
same,Population Normal (%),[6],84%
same,Population Pyknosed Nuclei (%),[6],79%
same,Population Tubulin-Different-Phenotype (%),[6],100%
same,Total Cell Count,[6],141
same,Population Apoptotic (%),[7],44%
same,Population Fragmented Nuclei (%),[7],20%
same,Population Healthy Nuclei (%),[7],0%
same,Population Hoechst High Intensity Objects (%),[7],22%
same,Population Membrane Permeable-Phenotype (%),[7],0%
same,Population Mitochondria Different-Phenotype (%),[7],100%
same,Population Mitotic Cells (%),[7],55%
same,Population Normal (%),[7],77%
same,Population Pyknosed Nuclei (%),[7],79%
same,Total Cell Count,[7],135
same,Population Apoptotic (%),[8],42%
same,Population Fragmented Nuclei (%),[8],28%
same,Population Healthy Nuclei (%),[8],21%
same,Population Hoechst High Intensity Objects (%),[8],26%
same,Population Membrane Permeable-Phenotype (%),[8],18%
same,Population Mitochondria Different-Phenotype (%),[8],18%
same,Population Mitotic Cells (%),[8],57%
same,Population Normal (%),[8],73%
same,Population Pyknosed Nuclei (%),[8],50%
same,Population Tubulin-Different-Phenotype (%),[8],100%
same,Total Cell Count,[8],103
same,Population Apoptotic (%),[9],85%
same,Population Fragmented Nuclei (%),[9],26%
same,Population Healthy Nuclei (%),[9],2%
same,Population Hoechst High Intensity Objects (%),[9],22%
same,Population Mitochondria Different-Phenotype (%),[9],66%
same,Population Mitotic Cells (%),[9],14%
same,Population Normal (%),[9],77%
same,Population Pyknosed Nuclei (%),[9],70%
same,Population Tubulin-Different-Phenotype (%),[9],66%
same,Total Cell Count,[9],155
same,Population Apoptotic (%),[10],92%
same,Population Fragmented Nuclei (%),[10],14%
same,Population Healthy Nuclei (%),[10],11%
same,Population Hoechst High Intensity Objects (%),[10],11%
same,Population Membrane Permeable-Phenotype (%),[10],0%
same,Population Mitochondria Different-Phenotype (%),[10],84%
same,Population Mitotic Cells (%),[10],7%
same,Population Normal (%),[10],88%
same,Population Pyknosed Nuclei (%),[10],73%
same,Population Tubulin-Different-Phenotype (%),[10],84%
same,Total Cell Count,[10],124
same,Population Apoptotic (%),[11],49%
same,Population Fragmented Nuclei (%),[11],20%
same,Population Healthy Nuclei (%),[11],0%
same,Population Hoechst High Intensity Objects (%),[11],22%
same,Population Membrane Permeable-Phenotype (%),[11],0%
same,Population Mitochondria Different-Phenotype (%),[11],0%
same,Population Mitotic Cells (%),[11],50%
same,Population Normal (%),[11],77%
same,Population Pyknosed Nuclei (%),[11],79%
same,Population Tubulin-Different-Phenotype (%),[11],0%
same,Total Cell Count,[11],132
same,Population Apoptotic (%),[12],33%
same,Population Fragmented Nuclei (%),[12],31%
same,Population Healthy Nuclei (%),[12],50%
same,Population Hoechst High Intensity Objects (%),[12],40%
same,Population Membrane Permeable-Phenotype (%),[12],13%
same,Population Mitochondria Different-Phenotype (%),[12],28%
same,Population Mitotic Cells (%),[12],66%
same,Population Normal (%),[12],59%
same,Population Pyknosed Nuclei (%),[12],17%
same,Population Tubulin-Different-Phenotype (%),[12],64%
same,Total Cell Count,[12],176
